# Published values gathered from unrelated publications.
# Each line is one published result; the experiments were not run side by side.
# Target: Serine/threonine-protein kinase Nek6 (NEK6, Homo sapiens, UniProt Q9HC98)
SMILES,test,setting,remaining binding
C[C@@H](c1cccc(C#N)c1)n1cc(Cl)cc(C(N)=O)c1=N,"cell-free assay, competition with immobilised ligand",1 µM,79%
CN(c1nccc(-c2cnn3ncccc23)n1)C1CC1,binding,1 µM,100%
c1cncc(-c2cccc(Nc3nccc(NC4CCCCC4)n3)c2)c1,"binding, competition with immobilised ligand",10 µM,71%
N[C@@H]1CCN(c2nccc(-c3cnn4ncccc34)n2)C1,binding,1 µM,100%
CNC(=O)[C@@H]1CC[C@@H](n2c(-c3ccc4cnccc4c3)nc3ccc(C(=O)NCc4cccc(C(N)=O)c4)cc32)C1,"binding, competition with immobilised ligand",1 µM,97%
O=C(c1ccc(Nc2ncc(Cl)c(-c3ccc(Cl)s3)n2)cc1)N1CCC(N2CCCC2)CC1,"binding, competition with immobilised ligand",1 µM,9.9%
CN(C)c1nccc(-c2cnc3ncccn23)n1,binding,1 µM,94%
C=CC(=O)N1CCC(C(=O)NCC(=O)N2CCN(c3nc(-c4cnc(N)nc4C(F)F)nc(N4CCOCC4)n3)CC2)CC1,"binding, competition with immobilised ligand",1 µM,95%
C[C@@H](c1ccc(-n2cnc3c(N)ncnc32)cc1)N1CCc2nn(C)c(Cc3ccccc3)c2C1=O,"binding, competition with immobilised ligand",0.1 µM,90%
CCC(=O)N[C@H]1CC[C@@H](C(=O)N(C)c2ccc(-c3nc4ccccc4o3)cc2)C1,"cell-free assay, competition with immobilised ligand",1 µM,85%
CN(C)c1ncc(F)c(-c2cnn3ncccc23)n1,binding,1 µM,99%
O=C(c1ccc(Nc2nccc(-c3cc4ccccc4s3)n2)cc1)N1CCC(N2CCCC2)CC1,"binding, competition with immobilised ligand",1 µM,87%
COc1ccnn2ncc(-c3ccnc(N(C)C)n3)c12,binding,1 µM,100%
O=C(N[C@H]1CCCCC/C=C\C2C[C@@]2(C(=O)O)NC(=O)[C@@H]2C[C@@H](Oc3ccncc3)CN2C1=O)OC1CCCC1 (stereo partly shown),"binding, competition with immobilised ligand",1 µM,87%
C[C@@H]1CCN(c2nccc(-c3cnn4ncccc34)n2)C1,binding,1 µM,100%
FC(F)(F)Oc1cccc(-c2cnc3ccc(-c4ccncc4)nn23)c1,"cell-free assay, competition with immobilised ligand",5 µM,85%
COc1ccc2c(O[C@@H]3C[C@H]4C(=O)N[C@]5(C(=O)O)CC5/C=C\CCCCC[C@H](NC(=O)OC5CCCC5)C(=O)N4C3)cc(-c3csc(NC(=O)C(C)C)n3)nc2c1C (stereo partly shown),"cell-free assay, competition with immobilised ligand",1 µM,98%
O=C(c1ccc(Nc2ncc(Cl)c(-c3cc4ccccc4s3)n2)cc1)N1CCC(N2CCCC2)CC1,"binding, competition with immobilised ligand",1 µM,35%
CS(=O)(=O)N1CCCC(NC(=O)[C@H](CCC2CCCCC2)NC(=O)c2ccc(CNC(=O)c3cnc4ccccn34)cc2)C1 (stereo partly shown),"cell-free assay, competition with immobilised ligand",0.1 µM,100%
F[C@@H]1CCN(c2nccc(-c3cnn4ncccc34)n2)C1,binding,1 µM,100%
CCCOc1ccc([C@@H]2[C@@H](C(=O)O)[C@H](c3ccc4c(c3)OCO4)CN2CC(=O)Nc2c(CC)cccc2CC)cc1,"cell-free assay, competition with immobilised ligand",1 µM,92%
O=C(NCC1CCOCC1)c1n[nH]cc1NC(=O)c1c(F)cccc1F,"binding, competition with immobilised ligand",1 µM,90%
